Drawing on ChEMBL document CHEMBL1156068, “Synthesis, pharmacological and antiviral activity of 1,3-thiazepine derivatives” (Eur J Med Chem, 2009), this text covers Activity, CC50 and EC50 for 14 compounds.

The test system of data set [1] is Poliovirus 1. Put plainly: Antiviral activity against Poliovirus type 1 Sabin infected in african green monkey Vero76 cells after 2 days by plaque reduction assay. The conditions noted are these: Vero 76. The format is functional, cell-based.
Data set [2] relates to Vaccinia virus. Put plainly: Antiviral activity against Vaccinia virus infected in african green monkey Vero76 cells after 3 days by plaque reduction assay. It counts as functional, organism-based. Conditions: Orthopoxvirus vaccinia; Vero 76. On the technique in general: In a plaque reduction assay, fewer plaques than in the control indicate reduced infectivity or spread.

In data set [3] the test system is Mammalian orthoreovirus 1. The data set can be described thus: Antiviral activity against Reo virus type-1 infected in BHK-21 cells assessed as protection against virus induced cytopathogenicity after 3 to 4 days by MTT assay. The format is functional, organism-based. The gist of the method: (§1)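 Monolayers were grown overnight at 37 °C, 5% CO2: MDBK at 3×10^4 cells/well, BHK at 5×10^4 cells/well. Cells infected at m.o.i. 0.01. After 1 h, serial compound dilutions added in MEM with 1% FCS. Viability read by MTT after 3–4 days at 37 °C. EC50 is the concentration giving 50% protection from cytopathogenicity.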
In general terms: Cytopathic effects are the visible damage that an infection or toxin causes in cultured cells.

The test system of data set [4] is Coxsackievirus B2. The data set can be described thus: Antiviral activity against Coxsackie virus B2 infected in african green monkey Vero76 cells after 3 days by plaque reduction assay. The conditions noted are these: Vero 76. The format is functional, organism-based. The gist of the method: (§2)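 Vero 76 monolayers (2×10^5 cells/well, overnight) infected to give 50–100 PFU/well. Unadsorbed virus removed, then DMEM with 1% FCS, 0.75% methylcellulose and serial compound dilutions added. Incubated at 37 °C for 3 days (CVB-2, HSV-1) or 5 days (RSV). Fixed and stained with 50% ethanol/0.8% crystal violet in PBS; plaques counted.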

Data set [5] relates to Yellow fever virus. The data set can be described thus: Antiviral activity against Yellow fever virus infected in BHK-21 cells assessed as protection against virus induced cytopathogenicity after 3 to 4 days by MTT assay. The format is functional, organism-based. In outline: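 BHK cells were seeded at 5 × 10^4 per well and grown overnight to monolayers, then infected at m.o.i. 0.01 in serum-free medium. One hour later, MEM Earle's with 1% FCS (final) and serial compound dilutions were added. After 3–4 days at 37 °C, viability was read by MTT. EC50 is the concentration giving 50% protection from virus-induced cytopathogenicity.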

The subject of data set [6] is Bovine viral diarrhea virus 1. Put plainly: Antiviral activity against Bovine viral diarrhea virus infected in MDBK cells assessed as protection against virus induced cytopathogenicity after 3 to 4 days by MTT assay. It counts as functional, organism-based. In outline:
as §1

In data set [7] the test system is Respiratory syncytial virus. The data set can be described thus: Antiviral activity against Respiratory syncytial virus infected in african green monkey Vero76 cells after 5 days by plaque reduction assay. The format is functional, organism-based. The conditions noted are these: Vero 76. In outline:
as §2

Data set [8] deals with Vesicular stomatitis virus. The data set can be described thus: Antiviral activity against Vesicular stomatitis virus infected in african green monkey Vero76 cells after 2 days by plaque reduction assay. The format is functional, organism-based. Conditions: Vero 76.
Data set [9] deals with Human alphaherpesvirus 1. The data set can be described thus: Antiviral activity against HSV1 infected in african green monkey Vero76 cells after 3 days by plaque reduction assay. It counts as functional, organism-based. The conditions noted are these: Vero 76. In outline: as §2
Data set [10] is described as follows: Cytotoxicity against human MT4 cells assessed as reduction of cell viability after 96 hrs by MTT assay. The format is cell-based. In outline: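 Exponentially growing, mock-infected MT-4 cells were seeded at 1×10^5 cells mL-1 in RPMI-1640 with 10% FCS and penicillin/streptomycin, with serial compound dilutions. Incubated 96 h at 37 °C, 5% CO2, then viability read by MTT. CC50 is the concentration reducing viability by 50%.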
On the technique in general: Tetrazolium dyes change colour on reduction, which living cells bring about.

Data set [11] concerns Human immunodeficiency virus 1. Put plainly: Antiviral activity against wild type HIV1 3B infected in human MT4 cells assessed as protection against virus induced cytopathogenicity after 4 days by MTT assay. It counts as functional, organism-based. The conditions noted are these: Human immunodeficiency virus 1, 3B, MT4, 96 h. In outline:
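MT-4 cells (1×10^4/well) in RPMI with serial compound dilutions were infected with HIV-1 (100 CCID50; m.o.i. 0.01). After 4 days, viability was measured by MTT. EC50 is the concentration giving 50% protection from virus-induced cytopathogenicity. Compounds were prepared as 100 mM DMSO stocks diluted in medium.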

A word on the CC50: it is the concentration at which the toxic effect on the cells reaches its halfway point. In general, EC50 refers to the concentration needed to bring the measured effect to its halfway point.

Each structure is given as a SMILES string. Calls of active or inactive are those of the source. No cut-off for these calls is given here. A value given as a limit tells only on which side of the number the result lay.

As for `CC1=CC2C(C(C)C)CC1C1C(=O)N(NC(=S)Nc3ccc(C)cc3)C(=O)C21` (configuration not stated), the outcome in [1], in data set [2], in data set [3], in [4], in data set [5] and in data set [6] was inactive. The result in data set [7], in [8] and in data set [9] was inactive.

On to `CC(C)C12C=CC(C)(CC1)C1C(=O)N(NC(=S)Nc3ccc(Cl)cc3)C(=O)C12` (configuration not stated), for which the result in data set [1], in [2], in [3], in data set [4], in [5] and in [6] was inactive. For the same compound, the outcome in data set [7], in data set [8] and in data set [9] was inactive.

As to `CC1=CC2C(C(C)C)CC1C1C(=O)N(N3CCCCS/C3=N\c3ccc(Cl)c(Cl)c3)C(=O)C21` (configuration not stated), the result in [1], in data set [2], in [3], in data set [4], in data set [5] and in data set [6] was inactive. For the same compound, the outcome in data set [7], in data set [8] and in data set [9] was inactive. In data set [10], the half-maximal cytotoxic concentration (CC50) at 96 h came out at 100 µM. The EC50 in [11] was more than 100 µM.

Turning to `CC1=CC2C(C(C)C)CC1C1C(=O)N(N3CCCCS/C3=N\c3ccc(I)cc3)C(=O)C21` (configuration not stated), the outcome in data set [1], in [2], in data set [3], in [4], in [5] and in data set [6] was inactive. The outcome in [7], in data set [8] and in data set [9] was inactive. Also, the CC50 at 96 h in data set [10] came to 22 µM. Also, the concentration giving a half-maximal response (EC50) in data set [11] was more than 22 µM.

`C=CCNC(=S)NN1C(=O)C2C3CC(C(C)C)C(C=C3C)C2C1=O` (configuration not stated): the result in [1], in data set [2], in data set [3], in data set [4], in [5] and in data set [6] was inactive. Besides, the outcome in data set [7], in [8] and in data set [9] was inactive. For the same compound, the CC50 at 96 h in data set [10] was more than 100 µM. The EC50 in data set [11] was more than 100 µM.

Consider `CC1=CC2C(C(C)C)CC1C1C(=O)N(NC(=S)Nc3ccc(I)cc3)C(=O)C21` (configuration not stated), for which the outcome in data set [1], in data set [2], in data set [3], in [4], in data set [5] and in [6] was inactive. Moreover, the outcome in data set [7], in data set [8] and in data set [9] was inactive. The CC50 at 96 h in data set [10] was 45 µM. For the same compound, the EC50 in [11] was more than 45 µM.

Turning to `C=CC/N=C1\SCCCCN1N1C(=O)C2C(C1=O)C1(C(C)C)C=CC2(C)CC1` (configuration not stated), the result in data set [1], in data set [2], in data set [3], in [4], in [5] and in data set [6] was inactive. For the same compound, the outcome in [7], in data set [8] and in data set [9] was inactive. The CC50 at 96 h in data set [10] was determined as 58 µM. Also, the EC50 in data set [11] is more than 58 µM.

For the compound `CC(C)C12C=CC(C)(CC1)C1C(=O)N(N3CCCCS/C3=N\Cc3ccccc3)C(=O)C12` (configuration not stated), the outcome in data set [1], in data set [2], in data set [3], in [4], in data set [5] and in [6] was inactive. Besides, the outcome in [7], in data set [8] and in data set [9] was inactive. The cytotoxic concentration (CC50) at 96 h in data set [10] was more than 100 µM. For the same compound, the EC50 in [11] was more than 100 µM.

Consider `CC(C)C12C=CC(C)(CC1)C1C(=O)N(NC(=S)Nc3ccc(F)cc3)C(=O)C12` (configuration not stated), for which the outcome in [1], in [2], in [3], in [4], in [5] and in data set [6] was inactive. Besides, the result in data set [7], in [8] and in [9] was inactive.

Regarding `CC(C)C12C=CC(C)(CC1)C1C(=O)N(NC(=S)NCc3ccccc3)C(=O)C12` (configuration not stated), the outcome in data set [1], in [2], in [3], in data set [4], in data set [7] and in data set [8] was inactive. In addition, in [9], the result was inactive. The EC50 is 41 µM in data set [5] and more than 58 µM in data set [11]. Besides, in [10], the CC50 at 96 h stood at 58 µM.

Regarding `Cc1ccc(NC(=S)NN2C(=O)C3C(C2=O)C2(C(C)C)C=CC3(C)CC2)cc1` (configuration not stated), the result in data set [1], in data set [2], in [3], in [4], in [5] and in data set [6] was inactive. Moreover, the outcome in data set [7], in data set [8] and in [9] was inactive.

As to `Cc1ccc(/N=C2\SCCCCN2N2C(=O)C3C(C2=O)C2(C(C)C)C=CC3(C)CC2)cc1` (configuration not stated), the outcome in [1], in [2], in data set [3], in data set [4], in [5] and in [6] was inactive. Further, the outcome in [7], in data set [8] and in [9] was inactive.

As for `C=CCNC(=S)NN1C(=O)C2C(C1=O)C1(C(C)C)C=CC2(C)CC1` (configuration not stated), the result in data set [1], in data set [2], in data set [3], in data set [4], in data set [7] and in data set [8] was inactive. For the same compound, the result in [9] was inactive. Also, the concentration for a half-maximal effect (EC50) was 52 µM in [6] (Bovine viral diarrhea virus isolates and strains); more than 100 µM in data set [11]. In addition, the 50% cytotoxic concentration (CC50) at 96 h in data set [10] is more than 100 µM.

For the compound `O=C1Nc2ccc(Cl)cc2[C@@](C#CC2CC2)(C(F)(F)F)O1` [EFAVIRENZ], the CC50 at 96 h in data set [10] came to 35 µM.
